Source: publication PMC12811664 (Angewandte Chemie (International Ed. in English), 2025)
Where a chain is given by its changes, count along the chain named.

Assays:
DC-SIGN ECD = target: T1, DC-SIGN ECD (Homo sapiens, UniProt Q9NNX6); assay: Plate-based horseradish peroxidase; format: biochemical
T1 sequence (Q9NNX6 64-404): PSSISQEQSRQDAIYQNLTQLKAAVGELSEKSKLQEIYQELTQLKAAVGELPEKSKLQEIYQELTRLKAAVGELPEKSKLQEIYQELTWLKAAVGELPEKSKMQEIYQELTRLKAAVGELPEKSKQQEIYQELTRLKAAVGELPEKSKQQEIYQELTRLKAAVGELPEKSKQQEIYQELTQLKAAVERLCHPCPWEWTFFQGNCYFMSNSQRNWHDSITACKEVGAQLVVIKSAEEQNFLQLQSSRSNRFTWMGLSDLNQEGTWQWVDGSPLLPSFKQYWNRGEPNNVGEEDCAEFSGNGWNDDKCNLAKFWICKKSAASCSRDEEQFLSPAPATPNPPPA
Method in brief: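 Purified DC-SIGN extracellular domain immobilized on plates. Incubated overnight at 4 °C or room temperature with test compound at 0.5 mM for the screen, or at a concentration series for dose-response (overnight, RT, or varied incubation times). After washing, HRP added; it binds via its own glycans. Bound HRP read by peroxidase activity relative to DMSO control. Hit cutoff ≥50% change. EDTA, mannan and mannose used as controls. Mean of three biological replicates.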

DC-SIGN CRD = target: T2, DC-SIGN CRD (Homo sapiens, UniProt Q9NNX6); assay: Grating-coupled interferometry; format: binding; settings: mannose-PEG3 sensor; for EC50: EC50, GCI binding response, overnight incubation at RT
T2 sequence (Q9NNX6 253-404): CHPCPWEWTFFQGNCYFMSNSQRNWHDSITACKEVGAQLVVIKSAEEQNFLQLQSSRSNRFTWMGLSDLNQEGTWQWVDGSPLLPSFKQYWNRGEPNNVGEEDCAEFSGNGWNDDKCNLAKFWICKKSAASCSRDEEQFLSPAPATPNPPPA

DC-SIGN ECD K373R = target: T3, DC-SIGN ECD K373R (Homo sapiens, UniProt Q9NNX6, K373R); assay: HRP binding assay with Lys mutant K373R; format: biochemical
T3 sequence (Q9NNX6 64-404 K373R): T1 sequence (Q9NNX6 64-404) with K310R

DC-SIGN ECD K295R = target: T4, DC-SIGN ECD K295R (Homo sapiens, UniProt Q9NNX6, K295R); assay: HRP binding assay with Lys mutant K295R; format: biochemical
T4 sequence (Q9NNX6 64-404 K295R): T1 sequence (Q9NNX6 64-404) with K232R

DC-SIGN ECD K340R = target: T5, DC-SIGN ECD K340R (Homo sapiens, UniProt Q9NNX6, K340R); assay: HRP binding assay with Lys mutant K340R; format: biochemical
T5 sequence (Q9NNX6 64-404 K340R): T1 sequence (Q9NNX6 64-404) with K277R

DC-SIGN CRD wild type = target: T6, DC-SIGN CRD wild type (Homo sapiens, UniProt Q9NNX6); assay: Dynamic light scattering of modified protein; settings: protein-compound ratios up to 1:10
T6 sequence (Q9NNX6 253-404): T2 sequence (Q9NNX6 253-404)

DC-SIGN CRD M270F = target: T7, DC-SIGN CRD M270F (Homo sapiens, UniProt Q9NNX6, M270F); assay: Dynamic light scattering of modified protein, M270F mutant; settings: secondary site blocked
T7 sequence (Q9NNX6 253-404 M270F): T2 sequence (Q9NNX6 253-404) with M18F

Row | EC50 (DC-SIGN ECD) [µM] | EC50 (DC-SIGN CRD) [µM] | activity (EC50) on mutant compared to the wild type, HRP assay (DC-SIGN ECD K373R) | activity (EC50) on mutant compared to the wild type, HRP assay (DC-SIGN ECD K295R) | activity (EC50) on mutant compared to the wild type, HRP assay (DC-SIGN ECD K340R) | change of protein hydrodynamic size upon modification (DLS) (DC-SIGN CRD wild type) | change of protein hydrodynamic size upon modification (DLS) (DC-SIGN CRD M270F) | screening outcome, activity change compared to the DMSO control (DC-SIGN ECD; 0.5 mM compound, overnight, cutoff ∼50% activity change) | time dependency of dose-response after varying incubation times, HRP assay (DC-SIGN ECD; reaction quenched at different time points) | Hill slope (nH), GCI (DC-SIGN CRD) | IC50 (DC-SIGN ECD) [µM] | SMILES
1 | 30 | 200 | No change in EC50 | No change in EC50 | No change in EC50 | induces oligomerization | lack of oligomerization |  |  |  |  | O=C(ON1C(=O)CCC1=O)c1cc(C(F)(F)F)cc(C(F)(F)F)c1 [Compound 11, 2,5-dioxopyrrolidin-1-yl 3,5-bis(trifluoromethyl)benzoate]
2 |  |  |  |  |  |  |  | potential inhibitor |  |  |  | O=Cc1cc2ccccc2cc1C=O [Compound 30, naphthalene‐2,3‐dicarbaldehyde]
3 |  | 100 | drastically reduced activity | EC50s similar to that of the wild type | EC50s similar to that of the wild type | no increase in size |  |  | clear time dependency | ≈ 1 |  | COc1c(Nc2cc(C(F)(F)F)cc(C(F)(F)F)c2)c(=O)c1=O [Compound 33, 3-((3,5-bis(trifluoromethyl)phenyl)amino)-4-methoxycyclobut-3-ene-1,2-dione]
4 |  |  |  |  |  |  |  |  |  |  | 11400 | OC[C@H]1OC(O)[C@@H](O)[C@@H](O)[C@@H]1O (stereo partly shown) [mannose, reference compound]
